# Reference: ChEMBL document CHEMBL1129074, “Inhibitors of human immunodeficiency virus type 1 derived from gp41 transmembrane protein: structure--activity studies” (J Med Chem, 1996)
# Peptide text beside a SMILES is read from it.
# System: MT4
# Assay: Inhibitory potency of gp41 fragment against HIV-1 induced cytopathic effect in MT-4 cell assay at 20 uM
# Format: functional, Homo sapiens
# Settings: Homo sapiens, MT4
# Procedure, shortened: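 MT4 cells (exponential growth) at 5×10^5 cells/mL infected with HIV-1 IIIB (100× TCID50) for 1 h at 37 °C, diluted 6-fold, added to serially diluted peptide in RPMI 1640/FCS medium; mock-infected controls. After 5 days at 37 °C, 5% CO2, cells lysed with Nonidet-40 and DNA content read by propidium iodide. Inhibition = restoration of infected-cell growth relative to uninfected controls; cytotoxicity measured in parallel.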
row,SMILES,inhibition at 20 µM [%]
1,CC[C@H](C)[C@H](NC(=O)CNC(=O)[C@H](C)NC(=O)[C@@H](NC(=O)[C@@H](NC(=O)[C@H](C)NC(=O)[C@H](C)NC(=O)[C@H](CC(C)C)NC(=O)[C@H](CC(C)C)NC(=O)[C@H](C)NC(=O)[C@H](CCC(N)=O)NC(=O)[C@H](CCC(N)=O)NC(=O)[C@H](C)NC(=O)[C@H](CCC(=O)O)NC(=O)[C@@H](NC(=O)[C@H](C)NC(=O)[C@H](CCCN=C(N)N)NC(=O)[C@H](CC(C)C)NC(=O)[C@H](CC(C)C)NC(=O)[C@H](CC(N)=O)NC(=O)[C@H](CC(N)=O)NC(C)=O)[C@@H](C)CC)[C@@H](C)O)C(C)C)C(=O)N[C@@H](C)C(=O)N[C@@H](C)C(=O)N[C@@H](CC(C)C)C(=O)N[C@@H](CCC(N)=O)C(=O)N[C@@H](C)C(=O)N[C@@H](CCCN=C(N)N)C(=O)N[C@H](C(=O)N[C@@H](C)C(=O)N[C@@H](C)C(=O)N[C@H](C(=O)N[C@@H](CCC(=O)O)C(=O)N[C@@H](C)C(=O)N[C@@H](Cc1ccc(O)cc1)C(=O)N[C@@H](CC(C)C)C(=O)N[C@@H](C)C(=O)N[C@@H](C)C(=O)N[C@@H](CCC(N)=O)C(=O)O)C(C)C)[C@@H](C)CC (Ac-NNLLRAIEAQQALLAATVAGIAALQARIAAVEAYLAAQ-OH),37
2,CC[C@H](C)[C@H](NC(C)=O)C(=O)N[C@@H](CCC(=O)O)C(=O)N[C@@H](C)C(=O)N[C@@H](CCC(N)=O)C(=O)N[C@@H](CCC(N)=O)C(=O)N[C@@H](CC(C)C)C(=O)N[C@@H](CC(C)C)C(=O)N[C@@H](CCC(N)=O)C(=O)N[C@@H](CC(C)C)C(=O)N[C@H](C(=O)N[C@H](C(=O)N[C@@H](Cc1c[nH]c2ccccc12)C(=O)NCC(=O)N[C@H](C(=O)N[C@@H](CCCCN)C(=O)N[C@@H](CCC(N)=O)C(=O)N[C@@H](CC(C)C)C(=O)N[C@@H](CCC(N)=O)C(=O)N[C@@H](C)C(=O)N[C@@H](CCCN=C(N)N)C(=O)N[C@H](C(=O)N[C@@H](CC(C)C)C(=O)N[C@@H](C)C(=O)N[C@H](C(=O)N[C@@H](CCC(=O)O)C(=O)N[C@@H](CCCN=C(N)N)C(=O)N[C@@H](Cc1ccc(O)cc1)C(=O)N[C@@H](CC(C)C)C(=O)N[C@@H](CCCCN)C(=O)N[C@@H](CC(=O)O)C(=O)N[C@@H](CCC(N)=O)C(=O)O)C(C)C)[C@@H](C)CC)[C@@H](C)CC)C(C)C)[C@@H](C)O (Ac-IEAQQLLQLTVWGIKQLQARILAVERYLKDQ-OH),28

# System: MT4
# Assay: Inhibitory potency of gp41 fragment against HIV-1 induced cytopathic effect in MT-4 cell assay
# Format: functional, cell-based
# Settings: Homo sapiens
row,SMILES,IC50 [µM]
1,CC[C@H](C)[C@H](NC(=O)CNC(=O)[C@H](Cc1c[nH]c2ccccc12)NC(=O)[C@@H](NC(=O)[C@@H](NC(=O)[C@H](CC(C)C)NC(=O)[C@H](CCC(N)=O)NC(=O)[C@H](CC(C)C)NC(=O)[C@H](CC(C)C)NC(=O)[C@H](Cc1c[nH]cn1)NC(=O)[C@H](CCC(N)=O)NC(=O)[C@H](CCC(N)=O)NC(=O)[C@H](C)NC(=O)[C@H](CCC(=O)O)NC(=O)[C@@H](NC(=O)[C@H](C)NC(=O)[C@H](CCCN=C(N)N)NC(=O)[C@H](CC(C)C)NC(=O)[C@H](CC(C)C)NC(=O)[C@H](CC(N)=O)NC(=O)[C@H](CC(N)=O)NC(C)=O)[C@@H](C)CC)[C@@H](C)O)C(C)C)C(=O)N[C@@H](CCCCN)C(=O)N[C@@H](CCC(N)=O)C(=O)N[C@@H](CC(C)C)C(=O)N[C@@H](CCC(N)=O)C(=O)N[C@@H](C)C(=O)N[C@@H](CCCN=C(N)N)C(=O)N[C@H](C(=O)N[C@@H](C)C(=O)N[C@@H](C)C(=O)N[C@@H](C)C(=O)NCCCCCC(=O)N[C@@H](C)C(=O)N[C@@H](C)C(=O)N[C@@H](C)C(=O)N[C@@H](C)C(=O)N[C@@H](CC(=O)O)C(=O)N[C@@H](CCCCN)C(=O)O)[C@@H](C)CC (HELM PEPTIDE1{[ac].N.N.L.L.R.A.I.E.A.Q.Q.H.L.L.Q.L.T.V.W.G.I.K.Q.L.Q.A.R.I.A.A.A.[O=C(CCCCCN[*:1])[*:2]].A.A.A.A.D.K}$$$$V2.0),6.3
2,CC[C@H](C)[C@H](NC(=O)CNC(=O)[C@H](Cc1c[nH]c2ccccc12)NC(=O)[C@@H](NC(=O)[C@@H](NC(=O)[C@H](CC(C)C)NC(=O)[C@H](CCC(N)=O)NC(=O)[C@H](CC(C)C)NC(=O)[C@H](CC(C)C)NC(=O)[C@H](Cc1c[nH]cn1)NC(=O)[C@H](CCC(N)=O)NC(=O)[C@H](CCC(N)=O)NC(=O)[C@H](C)NC(=O)[C@H](CCC(=O)O)NC(=O)[C@@H](NC(=O)[C@H](C)NC(=O)[C@H](CCCN=C(N)N)NC(=O)[C@H](CC(C)C)NC(=O)[C@H](CC(C)C)NC(=O)[C@H](CC(N)=O)NC(=O)[C@H](CC(N)=O)NC(=O)CNC(=O)CNC(=O)[C@H](CS)NC(C)=O)[C@@H](C)CC)[C@@H](C)O)C(C)C)C(=O)N[C@@H](CCCCN)C(=O)N[C@@H](CCC(N)=O)C(=O)O (Ac-CGGNNLLRAIEAQQHLLQLTVWGIKQ-OH),14.8
3,CC[C@H](C)[C@H](NC(=O)CNC(=O)[C@H](Cc1c[nH]c2ccccc12)NC(=O)[C@@H](NC(=O)[C@@H](NC(=O)[C@H](CC(C)C)NC(=O)[C@H](CCC(N)=O)NC(=O)[C@H](CC(C)C)NC(=O)[C@H](CC(C)C)NC(=O)[C@H](Cc1c[nH]cn1)NC(=O)[C@H](CCC(N)=O)NC(=O)[C@H](CCC(N)=O)NC(=O)[C@H](C)NC(=O)[C@H](CCC(=O)O)NC(=O)[C@@H](NC(=O)[C@H](C)NC(=O)[C@H](CCCN=C(N)N)NC(=O)[C@H](CC(C)C)NC(=O)[C@H](CC(C)C)NC(=O)[C@H](CC(N)=O)NC(=O)[C@@H](N)CC(N)=O)[C@@H](C)CC)[C@@H](C)O)C(C)C)C(=O)N[C@@H](CCCCN)C(=O)N[C@@H](CCC(N)=O)C(=O)N[C@@H](CC(C)C)C(=O)N[C@@H](CCC(N)=O)C(=O)N[C@@H](C)C(=O)N[C@@H](CCCN=C(N)N)C(=O)N[C@H](C(=O)N[C@@H](CC(C)C)C(=O)N[C@@H](C)C(=O)N[C@H](C(=O)N[C@@H](CCC(=O)O)C(=O)N[C@@H](CCCN=C(N)N)C(=O)N[C@@H](Cc1ccc(O)cc1)C(=O)N[C@@H](CC(C)C)C(=O)N[C@@H](CCCCN)C(=O)N[C@@H](CC(=O)O)C(=O)N[C@@H](CCC(N)=O)C(=O)O)C(C)C)[C@@H](C)CC (H-NNLLRAIEAQQHLLQLTVWGIKQLQARILAVERYLKDQ-OH),2.7
4,CC[C@H](C)[C@H](NC(=O)CNC(=O)[C@H](Cc1c[nH]c2ccccc12)NC(=O)[C@@H](NC(=O)[C@@H](NC(=O)[C@H](CC(C)C)NC(=O)[C@H](CCC(N)=O)NC(=O)[C@H](CC(C)C)NC(=O)[C@H](CC(C)C)NC(=O)[C@H](Cc1c[nH]cn1)NC(=O)[C@H](CCC(N)=O)NC(C)=O)[C@@H](C)O)C(C)C)C(=O)N[C@@H](CCCCN)C(=O)N[C@@H](CCC(N)=O)C(=O)N[C@@H](CC(C)C)C(=O)N[C@@H](CCC(N)=O)C(=O)N[C@@H](C)C(=O)N[C@@H](CCCN=C(N)N)C(=O)N[C@H](C(=O)N[C@@H](CC(C)C)C(=O)N[C@@H](C)C(=O)N[C@H](C(=O)N[C@@H](CCC(=O)O)C(=O)O)C(C)C)[C@@H](C)CC (Ac-QHLLQLTVWGIKQLQARILAVE-OH),4.3
5,CC[C@H](C)[C@H](NC(=O)CNC(=O)[C@H](Cc1c[nH]c2ccccc12)NC(=O)[C@@H](NC(=O)[C@@H](NC(=O)[C@H](CC(C)C)NC(=O)[C@H](CCC(N)=O)NC(=O)[C@H](CC(C)C)NC(=O)CNC(=O)CNC(=O)[C@H](CS)NC(C)=O)[C@@H](C)O)C(C)C)C(=O)N[C@@H](CCCCN)C(=O)N[C@@H](CCC(N)=O)C(=O)N[C@@H](CC(C)C)C(=O)N[C@@H](CCC(N)=O)C(=O)N[C@@H](C)C(=O)N[C@@H](CCCN=C(N)N)C(=O)N[C@H](C(=O)N[C@@H](CC(C)C)C(=O)N[C@@H](C)C(=O)N[C@H](C(=O)N[C@@H](CCC(=O)O)C(=O)N[C@@H](CCCN=C(N)N)C(=O)N[C@@H](Cc1ccc(O)cc1)C(=O)N[C@@H](CC(C)C)C(=O)N[C@@H](CCCCN)C(=O)N[C@@H](CC(=O)O)C(=O)N[C@@H](CCC(N)=O)C(=O)O)C(C)C)[C@@H](C)CC (Ac-CGGLQLTVWGIKQLQARILAVERYLKDQ-OH),60.5
6,CC[C@H](C)[C@H](NC(=O)CNC(=O)[C@H](Cc1c[nH]c2ccccc12)NC(=O)[C@@H](NC(=O)[C@@H](NC(=O)[C@H](CC(C)C)NC(=O)[C@H](CCC(N)=O)NC(=O)[C@H](CC(C)C)NC(=O)[C@H](CC(C)C)NC(=O)CCCCCN)[C@@H](C)O)C(C)C)C(=O)N[C@@H](CCCCN)C(=O)N[C@@H](CCC(N)=O)C(=O)N[C@@H](CC(C)C)C(=O)N[C@@H](CCC(N)=O)C(=O)N[C@@H](C)C(=O)N[C@@H](CCCN=C(N)N)C(=O)N[C@H](C(=O)N[C@@H](CC(C)C)C(=O)O)[C@@H](C)CC (HELM PEPTIDE1{[NCCCCCC(=O)[*:2]].L.L.Q.L.T.V.W.G.I.K.Q.L.Q.A.R.I.L}$$$$V2.0),10.4
7,CC[C@H](C)[C@H](NC(=O)[C@H](CCCN=C(N)N)NC(=O)[C@H](C)NC(=O)[C@H](CCC(N)=O)NC(=O)[C@H](CC(C)C)NC(=O)[C@H](CCC(N)=O)NC(=O)CCCCCNC(=O)[C@H](Cc1c[nH]c2ccccc12)NC(=O)[C@@H](NC(=O)[C@@H](NC(=O)[C@H](CC(C)C)NC(=O)[C@H](CCC(N)=O)NC(=O)[C@H](CC(C)C)NC(=O)[C@H](CC(C)C)NC(=O)[C@H](Cc1c[nH]cn1)NC(=O)[C@H](CCC(N)=O)NC(C)=O)[C@@H](C)O)C(C)C)C(=O)N[C@@H](CC(C)C)C(=O)N[C@@H](C)C(=O)N[C@H](C(=O)N[C@@H](CCC(=O)O)C(=O)O)C(C)C (HELM PEPTIDE1{[ac].Q.H.L.L.Q.L.T.V.W.[O=C(CCCCCN[*:1])[*:2]].Q.L.Q.A.R.I.L.A.V.E}$$$$V2.0),40
8,CC[C@H](C)[C@H](NC(=O)[C@H](CCCN=C(N)N)NC(=O)[C@H](C)NC(=O)[C@H](CCC(N)=O)NC(=O)[C@H](CC(C)C)NC(=O)[C@H](CCC(N)=O)NC(=O)CCCCCNC(=O)CCCCCNC(=O)CNC(=O)[C@H](Cc1c[nH]c2ccccc12)NC(=O)[C@@H](NC(=O)[C@@H](NC(=O)[C@H](CC(C)C)NC(=O)[C@H](CCC(N)=O)NC(=O)[C@H](CC(C)C)NC(=O)[C@H](CC(C)C)NC(=O)[C@H](Cc1c[nH]cn1)NC(=O)[C@H](CCC(N)=O)NC(C)=O)[C@@H](C)O)C(C)C)C(=O)N[C@@H](CC(C)C)C(=O)N[C@@H](C)C(=O)N[C@H](C(=O)N[C@@H](CCC(=O)O)C(=O)O)C(C)C (HELM PEPTIDE1{[ac].Q.H.L.L.Q.L.T.V.W.G.[O=C(CCCCCN[*:1])[*:2]].[O=C(CCCCCN[*:1])[*:2]].Q.L.Q.A.R.I.L.A.V.E}$$$$V2.0),65.7
